KCNQ1 block: inhibitors of human KCNQ1 potassium channel; CHO-K1 KCNQ1, FluxOR thallium flux fluorescence; hits give high values; B-score at 10 µM; 1.3% of 310,000 active;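 active = compounds whose thallium flux B-score, printed positive for inhibition, exceeds three library SD while starting fluorescence stays within three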;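 also: channel opened by potassium depolarization with thallium stimulus after 20 min compound exposure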
PHOSPHO1 inh: inhibitors of human PHOSPHO1 phosphatase; Q8TCT1; recombinant PHOSPHO1, absorbance phosphatase assay; inhibition, % at 13.3 µM; 1.1% of 290,000 active; AID 1565; in the data active = inhibition above about 60%
KCNK3 inh: human KCNK3 channel inhibition, primary screen; O14649; CHO-KCNK3 thallium flux, FluxOR fluorescence; hits give low values; B-score at 10 µM; 0.84% of 340,000 active; AID 602410;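 active = B-score under library mean minus 4 SD, starting fluorescence ratio at most library mean plus 5 SD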;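 also: more negative B-score means stronger inhibition of thallium flux through KCNK3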
Target sequence (O14649 whole entry, looked up): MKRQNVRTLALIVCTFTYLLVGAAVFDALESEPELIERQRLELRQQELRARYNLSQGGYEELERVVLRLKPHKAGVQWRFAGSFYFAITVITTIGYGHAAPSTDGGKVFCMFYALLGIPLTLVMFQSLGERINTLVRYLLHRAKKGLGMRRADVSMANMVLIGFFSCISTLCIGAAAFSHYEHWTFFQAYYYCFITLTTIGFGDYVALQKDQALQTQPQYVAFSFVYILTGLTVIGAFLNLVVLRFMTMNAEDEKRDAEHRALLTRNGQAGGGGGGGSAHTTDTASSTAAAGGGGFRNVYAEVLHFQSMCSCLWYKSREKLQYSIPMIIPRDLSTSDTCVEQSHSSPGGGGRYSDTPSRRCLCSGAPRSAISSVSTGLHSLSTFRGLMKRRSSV
hERG protect: hERG (human) protection from proarrhythmic block; Q12809; CHO-hERG, FluxOR thallium flux, dofetilide IC70 present; activation (rescue from dofetilide block), less the hit threshold, % at 10 µM; 0.51% of 310,000 active; AID 1511;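 active = activation above the mean of controls blocked by dofetilide plus 5 SD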;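 also: thallium influx through hERG after potassium depolarization seen as dye fluorescence rise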
KCNK9 inh: blocks the human KCNK9 two-pore domain potassium channel | Q9NPC2 | HEK293 KCNK9, FluxOR thallium flux fluorescence; hits give low values | B-score at 10 µM | 1.2% of 310,000 active;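 active = ratio B-score over 3 SD below the library mean, with starting fluorescence within 5 SD of its mean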;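 also: negative B-score means less thallium flux so channel inhibition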
KCNQ1 act: human KCNQ1 channel potentiation or activation. B-score at 10 µM. CHO-K1 KCNQ1, thallium flux FluxOR fluorescence; hits give high values. P51787. 0.35% of 310,000 active;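 active = fluorescence ratio B-score, a plate-corrected score, at least three library SD, with initial intensity B-score within 5 SD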
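assay system = CHO-K1 cells stably expressing KCNQ1 | medium = assay buffer, equal DMSO in all wells | timing = 37 °C overnight plating, 90-min dark dye load, 20-min compound pretreatment | measured by = kinetic FluxOR thallium fluorescence, 10-s 1-Hz baseline, 110-s post-stimulus read | measure = fluorescence change relative to baseline, converted to B score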
* hit, by the source's call; i = inactive; . = no result given. Most compounds without a hit are left out; they make up all but 4% or so of the library.

SMILES	KCNQ1 block	PHOSPHO1 inh	KCNK3 inh	hERG protect	KCNK9 inh	KCNQ1 act
CC(=O)c1cccc(NC(=O)c2cc(=O)[nH]c3ccccc23)c1	i	20	i	-13	i	i
CCn1c(=O)c2cc(C(=O)N(C)CC(OC)OC)sc2c2ccccc21	i	16	i	-8	i	i
CCN(CC)c1ccc(NC(=O)COC(=O)c2cccs2)cc1	i	100*	i	-12	i	i
COc1ccc(-c2nc3ccccc3c(=O)n2-c2c(C)n(C)n(-c3ccccc3)c2=O)cc1	i	24	i	-2	i	i
Cc1ccc(C)c2sc(N)nc12	i	48	i	-5	i	i
C=CCn1c(SCC(=O)c2cc(C)n(C)c2C)nnc1-c1ccncc1	i	-10	i	-7	i	i
Cc1cccc(N2CCN(C(=O)c3ccccc3SCC(=O)N3CCCC3)CC2)c1C	.	.	i	.	.	.
Cc1sc2c(c1C)C(=O)NC(c1cccc(O)c1)N2 (stereo unspecified)	i	100*	.	-3	i	i
COc1ccc(-c2ccc(/C=N/NC(=O)c3cccnc3)o2)c([N+](=O)[O-])c1	i	12	i	16*	i	i
COc1ccccc1N1CC(C(=O)Nc2nnc(SC)s2)CC1=O (stereo unspecified)	i	19	i	-9	i	i
Oc1c(Cl)cc(Cl)cc1/C=N/Nc1ncc(Br)cn1	i	18	i	-11	i	i
Cc1csc(NC(=O)CSc2nc3ccccc3c(=O)[nH]2)n1	i	-16	i	-9	i	i
O=C(Nc1ccccc1N1CCN(c2ccc(F)cc2)CC1)C1CCCCC1	i	13	i	-7	-6.7*	i
COc1cccc(C(=O)O/N=C(\N)c2ccccn2)c1	i	34	i	5.2*	i	i
CN(C)CCOC(=O)CCCCCCCCC(=O)OCCN(C)C	i	25	i	-8	i	i
CCCCCn1c(N2CCN(c3cccc(Cl)c3)CC2)nc2c1c(=O)[nH]c(=O)n2C	i	9	i	-15	-7.3*	i
Cc1ccc(C)c(NS(=O)(=O)c2ccc(-c3ccc(=O)[nH]n3)o2)c1	i	65*	i	-7	i	i
COCCSc1ccccc1C(=O)Nc1ccc([N+](=O)[O-])cc1OC	i	64*	i	-10	i	i
O=C(Nc1cccnc1)/C(N=Nc1ccc(Cl)c(C(F)(F)F)c1)=C(\O)c1ccccc1	i	3	i	-11	i	i
N#CCCN(C(=O)COC(=O)CCc1nc2ccccc2c(=O)[nH]1)c1ccccc1F	.	.	i	.	.	.
Oc1c(Br)cc(Br)cc1/C=N/n1c(-c2ccccc2)n[nH]c1=S	i	-123	i	-18	i	12*
COc1ccccc1NC(=O)c1ccc2nc(-c3ccccc3)c(-c3ccccc3)nc2c1	i	39	i	-17	i	i
CCCC(C)C(=O)Nc1nc(C)c(-c2csc(Nc3ccc(Cl)cc3)n2)s1 (stereo unspecified)	i	20	i	-10	i	i
CCC(C)(C)n1nnnc1C(c1ccncc1)N1CCC(Cc2ccccc2)CC1 (stereo unspecified)	i	-12	i	-3	i	i
CN(CCC1CCCCO1)C(=O)c1cc(COc2ccc(F)cc2F)on1 (stereo unspecified)	i	18	i	-11	i	i
Cc1cc(S(=O)(=O)N2CCOCC2)ccc1OCC(=O)NCc1ccco1	i	17	i	6.7*	i	i
Cc1[nH]n2c(=O)cc(C(C)C)nc2c1-c1ccccc1	i	6	i	-3	i	i
N#Cc1c(/N=C/c2ccc(Br)s2)sc2c1CCC2	.	-8	i	.	.	.
Fc1cccc2sc(Nc3nc4cc5c(cc4s3)OCO5)nc12	i	6	i	13*	i	i

Screening results deposited in PubChem BioAssay by several laboratories.
